Measured values from ChEMBL document CHEMBL1153313, “Fluorinated 9H-xanthene-9-carboxylic acid oxazol-2-yl-amides as potent, orally available mGlu1 receptor enhancers” (Bioorg Med Chem Lett, 2009).

Tests used:
[1] = target: T1, Metabotropic glutamate receptor 1 (Rattus norvegicus, UniProt P23385); assay: Agonist activity at rat mGlu1 receptor expressed in HEK293 cells assessed as increase in intracellular calcium by FLIPR assay; format: functional, cell-based
Outline: (§1)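 Rat mGlu1a transiently transfected into HEK-293 cells, which were loaded with Fluo-3 AM for 1 h and then washed 4 times in assay buffer (DMEM with Hank's salts, 20 mM HEPES). [Ca2+]i was read on a fluorometric imaging plate reader and converted to fluorescence ratios. EC50 is the mean of separate values from at least three individual experiments.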

[2] = Cmax in rat plasma at 10 mg/kg, po; format: ADME, organism-based; set-up: dose 10 mg/kg, route oral
Outline: (§2)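 Wistar rats, two per group, fitted with implanted jugular vein catheters. These catheters were used for the iv bolus and for blood sampling. Blood was drawn at 0.3, 0.5, 1, 2, 4, 8 and 24 h after iv or po administration for the plasma pharmacokinetic parameters.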

[3] = target: T1, Metabotropic glutamate receptor 1; assay: Agonist activity at rat mGlu1 receptor expressed in CHO cells assessed as potentiation of glutamate-activated K+ currents by electrophysiology
[4] = target: Metabotropic glutamate receptor 1 (Rattus norvegicus) (UniProt P23385); assay: Agonist activity at rat mGlu1 receptor expressed in HEK293 cells assessed as increase in intracellular calcium by FLIPR assay relative to control; format: functional, cell-based; set-up: concentration or dose not given beside the values; outline: as §1
[5] = Half life in rat at 1 mg/kg, iv and 10 mg/kg, po; format: ADME, organism-based; settings: in vivo; outline: as §2
[6] = Metabolic stability in rat microsomes assessed as intrinsic clearance per mg protein; format: ADME, Microsome
[7] = Clearance in rat at 1 mg/kg, iv and 10 mg/kg, po; format: ADME, organism-based; settings: in vivo; outline: as §2
[8] = Ratio of drug level in brain to plasma in rat at 1 mg/kg, iv and 6 mg/kg, po; format: ADME, organism-based; settings: in the assay text read “10 mg/kg” for “6 mg/kg”, read-out: BPR
Outline: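 Brain/plasma ratio came from iv infusion in Wistar rats, two per group, at 1 mg/kg/h via catheter. Blood was sampled sublingually at 1, 3 and 5 h after administration. Brain tissue was taken by decapitation under isoflurane anaesthesia.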

[9] = Volume of distribution in rat at 1 mg/kg, iv and 10 mg/kg, po; format: ADME, organism-based; settings: in vivo, read-out: Vdss; outline: as §2
[10] = target: Metabotropic glutamate receptor 1 (Rattus norvegicus) (UniProt P23385); assay: Agonist activity at rat mGlu1 receptor expressed in CHO cells assessed as […] of glutamate-activated K+ currents by electrophysiology relative to glutamate; format: functional, cell-based; set-up: concentration or dose not given beside the values
Rattus norvegicus = assay: Volume of distribution in rat at 10 mg/kg, iv and po; format: ADME, organism-based; set-up: dose 10 mg/kg, route oral; settings: in vivo; outline: as §2
[11] = Half life in rat at 10 mg/kg, iv and po; format: ADME, organism-based; set-up: dose 10 mg/kg, route oral; settings: in vivo; outline: as §2
[12] = Volume of distribution in rat at 3 mg/kg, iv and 6 mg/kg, po; format: ADME, organism-based; settings: in vivo, read-out: Vdss; outline: as §2
[13] = Clearance in rat at 3 mg/kg, iv and 6 mg/kg, po; format: ADME, organism-based; settings: in vivo; outline: as §2
[14] = Cmax in rat plasma at 6 mg/kg, po; format: ADME, organism-based; set-up: dose 6 mg/kg, route oral; outline: as §2
[15] = Half life in rat at 3 mg/kg, iv and 6 mg/kg, po; format: ADME, organism-based; settings: in vivo; outline: as §2
[16] = Half life in rat at 5 mg/kg, iv and 10 mg/kg, po; format: ADME, organism-based; settings: in vivo; outline: as §2
[17] = Clearance in rat at 5 mg/kg, iv and 10 mg/kg, po; format: ADME, organism-based; settings: in vivo; outline: as §2
[18] = Volume of distribution in rat at 5 mg/kg, iv and 10 mg/kg, po; format: ADME, organism-based; settings: in vivo, read-out: Vdss; outline: as §2

Metabotropic glutamate receptor 1 (Rattus norvegicus), sequence (P23385 19-1199 limits assumed): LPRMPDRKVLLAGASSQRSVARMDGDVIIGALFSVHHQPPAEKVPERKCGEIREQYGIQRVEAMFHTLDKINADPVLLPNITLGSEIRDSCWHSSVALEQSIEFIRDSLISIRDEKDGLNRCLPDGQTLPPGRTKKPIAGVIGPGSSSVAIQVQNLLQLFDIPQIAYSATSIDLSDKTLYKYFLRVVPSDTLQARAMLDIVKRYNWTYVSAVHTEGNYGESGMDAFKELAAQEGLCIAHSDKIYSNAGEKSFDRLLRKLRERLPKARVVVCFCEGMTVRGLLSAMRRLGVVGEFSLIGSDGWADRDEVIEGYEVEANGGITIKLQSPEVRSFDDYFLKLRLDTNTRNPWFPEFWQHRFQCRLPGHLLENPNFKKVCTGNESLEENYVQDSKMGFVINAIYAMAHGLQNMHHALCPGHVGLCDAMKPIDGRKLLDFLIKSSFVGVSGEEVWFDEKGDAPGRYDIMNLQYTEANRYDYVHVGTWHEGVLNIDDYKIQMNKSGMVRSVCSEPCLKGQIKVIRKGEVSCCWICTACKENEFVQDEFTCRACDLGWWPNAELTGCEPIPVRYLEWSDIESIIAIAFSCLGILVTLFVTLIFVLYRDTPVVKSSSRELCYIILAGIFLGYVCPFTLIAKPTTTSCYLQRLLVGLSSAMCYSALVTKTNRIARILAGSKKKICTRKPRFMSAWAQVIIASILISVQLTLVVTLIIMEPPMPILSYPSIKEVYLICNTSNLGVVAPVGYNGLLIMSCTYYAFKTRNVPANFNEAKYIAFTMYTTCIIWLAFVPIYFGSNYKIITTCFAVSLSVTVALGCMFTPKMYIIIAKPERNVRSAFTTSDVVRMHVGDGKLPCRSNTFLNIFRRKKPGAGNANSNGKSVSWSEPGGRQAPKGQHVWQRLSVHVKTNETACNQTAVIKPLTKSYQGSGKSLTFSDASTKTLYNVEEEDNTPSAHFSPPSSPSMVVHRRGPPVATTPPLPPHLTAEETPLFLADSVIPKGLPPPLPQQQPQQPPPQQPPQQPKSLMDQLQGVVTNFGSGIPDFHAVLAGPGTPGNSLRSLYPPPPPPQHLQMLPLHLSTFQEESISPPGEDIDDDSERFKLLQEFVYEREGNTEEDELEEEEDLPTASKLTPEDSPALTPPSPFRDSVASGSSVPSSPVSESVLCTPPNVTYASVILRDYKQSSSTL
T1 sequence (P23385 whole entry): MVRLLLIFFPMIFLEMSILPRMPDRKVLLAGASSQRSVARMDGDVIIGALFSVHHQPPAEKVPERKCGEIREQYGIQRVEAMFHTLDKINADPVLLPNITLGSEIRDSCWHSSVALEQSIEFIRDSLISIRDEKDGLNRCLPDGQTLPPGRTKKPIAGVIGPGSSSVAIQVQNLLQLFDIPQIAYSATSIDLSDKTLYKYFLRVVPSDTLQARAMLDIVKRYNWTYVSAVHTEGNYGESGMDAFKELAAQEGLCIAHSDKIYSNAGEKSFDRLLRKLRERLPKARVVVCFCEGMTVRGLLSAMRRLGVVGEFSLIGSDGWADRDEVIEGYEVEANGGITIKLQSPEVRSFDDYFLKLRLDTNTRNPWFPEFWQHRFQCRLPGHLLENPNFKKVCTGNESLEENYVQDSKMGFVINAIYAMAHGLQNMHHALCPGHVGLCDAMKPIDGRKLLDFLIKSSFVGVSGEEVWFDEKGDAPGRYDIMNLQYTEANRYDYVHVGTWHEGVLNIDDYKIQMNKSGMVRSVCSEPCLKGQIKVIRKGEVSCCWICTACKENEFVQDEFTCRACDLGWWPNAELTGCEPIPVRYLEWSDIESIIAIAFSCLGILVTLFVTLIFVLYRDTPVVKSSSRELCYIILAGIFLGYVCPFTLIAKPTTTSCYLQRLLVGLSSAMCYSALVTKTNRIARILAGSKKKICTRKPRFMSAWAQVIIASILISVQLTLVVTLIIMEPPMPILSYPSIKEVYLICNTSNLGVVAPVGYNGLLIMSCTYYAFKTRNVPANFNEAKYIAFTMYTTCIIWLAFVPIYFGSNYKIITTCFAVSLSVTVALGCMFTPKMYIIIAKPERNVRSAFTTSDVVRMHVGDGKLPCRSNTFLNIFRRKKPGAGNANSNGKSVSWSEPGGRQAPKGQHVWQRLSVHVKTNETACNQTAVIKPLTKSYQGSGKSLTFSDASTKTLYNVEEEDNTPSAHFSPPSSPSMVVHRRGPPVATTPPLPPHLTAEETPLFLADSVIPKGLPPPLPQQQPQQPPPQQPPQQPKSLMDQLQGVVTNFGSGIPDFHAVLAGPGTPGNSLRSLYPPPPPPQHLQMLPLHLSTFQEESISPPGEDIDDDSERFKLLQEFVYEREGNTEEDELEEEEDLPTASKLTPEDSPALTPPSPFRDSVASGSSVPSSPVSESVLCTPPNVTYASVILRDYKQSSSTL

Compound	EC50 ([1]; read-out: EC50)	EC50 [3]	Activity [4]	clearance [6]	Activity [10]	also measured
O=C(Nc1nc(C(F)(F)F)co1)C1c2cccc(F)c2Oc2c(F)cccc21	47 nM	161 nM	51%	18 µL/min/mg	707%	Cmax [2]: 2070 ng/mL; half-life [5]: 3.9 h; clearance [7]: 3.79 mL/min/kg; Kp [8]: 0.2; Vd [9]: 0.43 L/kg
O=C(Nc1ncc(C(F)(F)F)o1)C1c2ccccc2Oc2ccc(F)cc21 (racemic)	20 nM	67 nM	57%	40 µL/min/mg	1220%	–
O=C(Nc1nc(C(F)(F)F)co1)C1c2ccccc2Oc2ccc(F)cc21 (racemic)	40 nM	–	63%	61 µL/min/mg	–	–
Cc1nc(NC(=O)C2c3ccccc3Oc3ccccc32)no1	52 nM	220 nM	100%	42 µL/min/mg	–	Vdss (Rattus norvegicus): 1.7 L/kg; Cmax [2]: 1330 ng/mL; half-life [11]: 0.32 h
O=C(Nc1nc(C(F)(F)F)co1)C1c2ccc(F)cc2Oc2cc(F)ccc21	–	–	–	38 µL/min/mg	–	EC50 ([1]; hek293): Not Active
O=C(Nc1ncc(C(F)(F)F)o1)C1c2ccccc2Oc2c(F)cccc21 (racemic)	–	131 nM	50%	32 µL/min/mg	910%	–
O=C(Nc1nc(C(F)(F)F)co1)C1c2ccccc2Oc2ccccc21	–	202 nM	86%	108 µL/min/mg	1130%	Vdss (Rattus norvegicus): 0.67 L/kg; Cmax [2]: 1330 ng/mL; half-life [11]: 0.91 h
O=C(Nc1nc(C(F)(F)F)co1)C1c2cc(F)ccc2Oc2ccc(F)cc21	–	90 nM	48%	9 µL/min/mg	300%	Vd [12]: 0.9 L/kg; clearance [13]: 7.4 mL/min/kg; Cmax [14]: 1810 ng/mL; half-life [15]: 2.46 h
O=C(Nc1ncc(C(F)(F)F)o1)C1c2ccccc2Oc2ccccc21	–	394 nM	104%	50 µL/min/mg	3060%	–
O=C(Nc1ncc(C(F)(F)F)o1)C1c2cccc(F)c2Oc2c(F)cccc21	25 nM	162 nM	36%	12 µL/min/mg	568%	–
O=C(Nc1ncc(C(F)(F)F)o1)C1c2ccc(F)cc2Oc2cc(F)ccc21	–	–	–	–	–	EC50 ([1]; hek293): Not Active
O=C(Nc1ncc(C(F)(F)F)o1)C1c2ccccc2Oc2cc(F)ccc21 (racemic)	–	–	–	28 µL/min/mg	–	EC50 ([1]; hek293): Not Active
O=C(Nc1nc(C(F)(F)F)co1)C1c2ccccc2Oc2cc(F)ccc21 (racemic)	40 nM	260 nM	50%	34 µL/min/mg	570%	–
O=C(Nc1nc(C(F)(F)F)co1)C1c2ccccc2Oc2c(F)cccc21 (racemic)	19 nM	102 nM	84%	33 µL/min/mg	1190%	half-life [16]: 3.7 h; Cmax [2]: 1440 ng/mL; clearance [17]: 3.3 mL/min/kg; Vd [18]: 0.99 L/kg
